Test results taken from ChEMBL document CHEMBL2384929, “Synthesis and biological evaluation of fluoro analogues of antimitotic phenstatin” (Bioorg Med Chem, 2013).

System: SF-268
Assay: Cytotoxicity against human SF268 cells assessed as growth inhibition after 48 hrs by SRB assay
Type: functional
Conditions: SF-268, 48 h
Summary of the method: (§1)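 Run in the NCI 60 human tumour cell line panel. Cells exposed for 48 h, growth read by sulforhodamine B. Compounds were first screened at a single 10 µM dose, and those meeting preset threshold inhibition criteria went on to the 5-dose screen. GI50 is the molar concentration giving 50% growth inhibition.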
`C=C(c1cc(OC)c(OC)c(OC)c1)c1cc(OC)c(F)cc1OC` gave a GI50 of 2670 nM.

Organism: Ovis aries
Assay: Inhibition of sheep brain tubulin assembly at 100 uM by DAPI staining-based fluorescence assay
Conditions: not given
Summary of the method: (§2)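 Tubulin from sheep brain, purified by two assembly–disassembly cycles, at about 2–3 mg/mL in 0.1 M MES, 0.5 mM MgCl2, 1 mM EGTA, 1 mM GTP, pH 6.6. Assembly followed by DAPI fluorescence at 37 °C. Single-point inhibition tested at 100 µM. IC50 is the concentration halving the assembly rate relative to no compound, mean of two experiments, with reference inhibitors run the same day.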
`COc1ccc(C(=O)c2cc(OC)c(OC)c(OC)c2)cc1O` [PHENSTATIN] showed an inhibition of 99%.
Compound `C=C(c1cc(OC)c(OC)c(OC)c1)c1cc(OC)c(F)cc1OC` has an inhibition of 44%.

System: HL-60(TB)
Assay: Cytotoxicity against human HL-60(TB) cells assessed as growth inhibition after 48 hrs by SRB assay
Type: functional
Conditions: HL-60, 48 h
Summary of the method: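 NCI 60-human-cancer-cell-line screen; only compounds meeting predetermined threshold inhibition criteria in the single-dose test went on to the 5-dose screen. Cells exposed for 48 h and growth read by sulforhodamine B assay. GI50 is the molar concentration giving 50% growth inhibition of tumour cells.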
For `C=C(c1cc(OC)c(OC)c(OC)c1)c1cc(OC)c(F)cc1OC`, the GI50 was 273 nM.

System: SW-620
Assay: Cytotoxicity against human SW620 cells assessed as growth inhibition after 48 hrs by SRB assay
Type: functional
Conditions: SW-620, 48 h
Summary of the method: as §1
Compound `C=C(c1cc(OC)c(OC)c(OC)c1)c1cc(OC)c(F)cc1OC` has a GI50 of 587 nM.

System: Hs-578T
Assay: Cytotoxicity against human Hs578T cells assessed as growth inhibition after 48 hrs by SRB assay
Type: functional
Conditions: not given
Summary of the method: as §1
For `C=C(c1cc(OC)c(OC)c(OC)c1)c1cc(OC)c(F)cc1OC`, the GI50 was 2190 nM.

System: NCI/ADR-RES
Assay: Cytotoxicity against human NCI/ADR-RES cells assessed as growth inhibition after 48 hrs by SRB assay
Type: functional
Conditions: not given
Summary of the method: as §1
In the case of `C=C(c1cc(OC)c(OC)c(OC)c1)c1cc(OC)c(F)cc1OC`, the GI50 is reported as 375 nM.

System: SR
Assay: Cytotoxicity against human SR cells assessed as growth inhibition after 48 hrs by SRB assay
Type: functional
Conditions: not given
Summary of the method: as §1
Compound `C=C(c1cc(OC)c(OC)c(OC)c1)c1cc(OC)c(F)cc1OC` has a GI50 of 455 nM.

System: SN12C
Assay: Cytotoxicity against human SN12C cells assessed as growth inhibition after 48 hrs by SRB assay
Type: functional
Conditions: not given
Summary of the method: as §1
Compound `C=C(c1cc(OC)c(OC)c(OC)c1)c1cc(OC)c(F)cc1OC` has a GI50 of 498 nM.

System: DU-145
Assay: Cytotoxicity against human DU145 cells assessed as growth inhibition after 48 hrs by SRB assay
Type: functional
Conditions: DU-145, 48 h
Summary of the method: as §1
Work on `COc1ccc(C(=O)c2cc(OC)c(OC)c(OC)c2)cc1O` [PHENSTATIN] yielded a GI50 of 34 nM.
`C=C(c1cc(OC)c(OC)c(OC)c1)c1cc(OC)c(F)cc1OC` showed a GI50 of 2440 nM.

System: NCI-H522
Assay: Cytotoxicity against human NCI-H522 cells assessed as growth inhibition after 48 hrs by SRB assay
Type: functional
Conditions: NCI-H522, 48 h
Summary of the method: as §1
Work on `C=C(c1cc(OC)c(OC)c(OC)c1)c1cc(OC)c(F)cc1OC` yielded a GI50 of 601 nM.

System: SK-OV-3
Assay: Cytotoxicity against human SKOV3 cells assessed as growth inhibition after 48 hrs by SRB assay
Type: functional
Conditions: SK-OV-3, 48 h
Summary of the method: as §1
For `C=C(c1cc(OC)c(OC)c(OC)c1)c1cc(OC)c(F)cc1OC`, the GI50 was 1050 nM.

System: HCT-15
Assay: Cytotoxicity against human HCT15 cells assessed as growth inhibition after 48 hrs by SRB assay
Type: functional
Conditions: HCT-15, 48 h
Summary of the method: as §1
Compound `C=C(c1cc(OC)c(OC)c(OC)c1)c1cc(OC)c(F)cc1OC` has a GI50 of 666 nM.

System: MDA-MB-435
Assay: Cytotoxicity against human MDA-MB-435 cells assessed as growth inhibition after 48 hrs by SRB assay
Type: functional
Conditions: MDA-MB-435, 48 h
Summary of the method: as §1
With `C=C(c1cc(OC)c(OC)c(OC)c1)c1cc(OC)c(F)cc1OC` the GI50 was 260 nM.

System: PC-3
Assay: Cytotoxicity against human PC3 cells assessed as growth inhibition after 48 hrs by SRB assay
Type: functional
Conditions: PC-3, 48 h
Summary of the method: as §1
With `C=C(c1cc(OC)c(OC)c(OC)c1)c1cc(OC)c(F)cc1OC` the GI50 was 2240 nM.

System: Malme-3M
Assay: Cytotoxicity against human MALME-3M cells assessed as growth inhibition after 48 hrs by SRB assay
Type: functional
Conditions: not given
Summary of the method: as §1
`C=C(c1cc(OC)c(OC)c(OC)c1)c1cc(OC)c(F)cc1OC` gave a GI50 of over 10 µM.

System: MDA-MB-231
Assay: Cytotoxicity against human MDA-MB-231 cells assessed as growth inhibition after 48 hrs by SRB assay
Type: functional
Conditions: MDA-MB-231, 48 h
Summary of the method: as §1
`C=C(c1cc(OC)c(OC)c(OC)c1)c1cc(OC)c(F)cc1OC` gave a GI50 of 945 nM.

System: not listed separately
Assay: Inhibition of sheep brain tubulin assembly by DAPI staining-based fluorescence assay
Parameters: species or system Ovis aries
Conditions: not given
Summary of the method: as §2
`COc1ccc(C(=O)c2cc(OC)c(OC)c(OC)c2)cc1O` [PHENSTATIN] gave an IC50 of 3.43 µM.

System: BT-549
Assay: Cytotoxicity against human BT549 cells assessed as growth inhibition after 48 hrs by SRB assay
Type: functional
Conditions: BT-549, 48 h
Summary of the method: as §1
Compound `C=C(c1cc(OC)c(OC)c(OC)c1)c1cc(OC)c(F)cc1OC` has a GI50 of 4.12 µM.

System: KM12
Assay: Cytotoxicity against human KM12 cells assessed as growth inhibition after 48 hrs by SRB assay
Type: functional
Conditions: KM12, 48 h
Summary of the method: as §1
For `C=C(c1cc(OC)c(OC)c(OC)c1)c1cc(OC)c(F)cc1OC`, the GI50 was 568 nM.

System: K562
Assay: Cytotoxicity against human K562 cells assessed as growth inhibition after 48 hrs by SRB assay
Type: functional
Conditions: K562, 48 h
Summary of the method: as §1
In the case of `C=C(c1cc(OC)c(OC)c(OC)c1)c1cc(OC)c(F)cc1OC`, the GI50 is reported as 340 nM.

System: ACHN
Assay: Cytotoxicity against human ACHN cells assessed as growth inhibition after 48 hrs by SRB assay
Type: functional
Conditions: not given
Summary of the method: as §1
`C=C(c1cc(OC)c(OC)c(OC)c1)c1cc(OC)c(F)cc1OC` gave a GI50 of 6.54 µM.

System: NCI-H460
Assay: Cytotoxicity against human NCI-H460 cells assessed as growth inhibition after 48 hrs by SRB assay
Type: functional
Conditions: NCI-H460, 48 h
Summary of the method: as §1
Compound `COc1ccc(C(=O)c2cc(OC)c(OC)c(OC)c2)cc1O` [PHENSTATIN] has a GI50 of 6 nM.
`C=C(c1cc(OC)c(OC)c(OC)c1)c1cc(OC)c(F)cc1OC` showed a GI50 of 1220 nM.

System: CCRF-CEM
Assay: Cytotoxicity against human CCRF-CEM cells assessed as growth inhibition after 48 hrs by SRB assay
Type: functional
Conditions: not given
Summary of the method: as §1
`C=C(c1cc(OC)c(OC)c(OC)c1)c1cc(OC)c(F)cc1OC` showed a GI50 of 1100 nM.

System: NCI-H23
Assay: Cytotoxicity against human NCI-H23 cells assessed as growth inhibition after 48 hrs by SRB assay
Type: functional
Conditions: NCI-H23, 48 h
Summary of the method: as §1
In the case of `C=C(c1cc(OC)c(OC)c(OC)c1)c1cc(OC)c(F)cc1OC`, the GI50 is reported as 2200 nM.

System: SF-539
Assay: Cytotoxicity against human SF539 cells assessed as growth inhibition after 48 hrs by SRB assay
Type: functional
Conditions: SF-539, 48 h
Summary of the method: as §1
With `C=C(c1cc(OC)c(OC)c(OC)c1)c1cc(OC)c(F)cc1OC` the GI50 was 2160 nM.

System: SNB-75
Assay: Cytotoxicity against human SNB75 cells assessed as growth inhibition after 48 hrs by SRB assay
Type: functional
Conditions: SNB-75, 48 h
Summary of the method: as §1
Work on `C=C(c1cc(OC)c(OC)c(OC)c1)c1cc(OC)c(F)cc1OC` yielded a GI50 of 920 nM.

System: M14
Assay: Cytotoxicity against human M14 cells assessed as growth inhibition after 48 hrs by SRB assay
Type: functional
Conditions: M14, 48 h
Summary of the method: as §1
In the case of `C=C(c1cc(OC)c(OC)c(OC)c1)c1cc(OC)c(F)cc1OC`, the GI50 is reported as 547 nM.

System: OVCAR-3
Assay: Cytotoxicity against human OVCAR3 cells assessed as growth inhibition after 48 hrs by SRB assay
Type: functional
Conditions: OVCAR-3, 48 h
Summary of the method: as §1
With `COc1ccc(C(=O)c2cc(OC)c(OC)c(OC)c2)cc1O` [PHENSTATIN] the GI50 was 2 nM.
Compound `C=C(c1cc(OC)c(OC)c(OC)c1)c1cc(OC)c(F)cc1OC` has a GI50 of 521 nM.

System: RXF 393
Assay: Cytotoxicity against human RXF393 cells assessed as growth inhibition after 48 hrs by SRB assay
Type: functional
Conditions: RXF 393, 48 h
Summary of the method: as §1
Work on `C=C(c1cc(OC)c(OC)c(OC)c1)c1cc(OC)c(F)cc1OC` yielded a GI50 of 2160 nM.

System: SNB-19
Assay: Cytotoxicity against human SNB19 cells assessed as growth inhibition after 48 hrs by SRB assay
Type: functional
Conditions: SNB-19, 48 h
Summary of the method: as §1
In the case of `C=C(c1cc(OC)c(OC)c(OC)c1)c1cc(OC)c(F)cc1OC`, the GI50 is reported as 3.3 µM.
